Data reported in ChEMBL document CHEMBL4017524, “A Novel Arylurea Fatty Acid That Targets the Mitochondrion and Depletes Cardiolipin To Promote Killing of Breast Cancer Cells” (J Med Chem, 2017).
Active and inactive are the calls of the source. The rule behind the calls is not given here.

Legend:
[1] = test system: MDA-MB-231; test: Cytotoxicity against human MDA-MB-231 cells assessed as decrease in ATP production at 10 uM after 24 to 48 hrs by CellTiter-Glo luminescent assay; type: functional, cell-based
[2] = test system: MDA-MB-231; test: Induction of apoptosis in human MDA-MB-231 cells assessed as mitochondrial membrane disruption by measuring red to green fluorescence ratio at 10 uM after 24 hrs by JC-1 staining based microscopic method relative to control; type: functional
Method in brief: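 Cells exposed for 24 h at 10 µM, then stained with the cationic dye JC-1. Red (aggregate, intact inner membrane) to green (monomer) fluorescence ratio expressed relative to DMSO control. Mean±SEM of three experiments.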

[3] = test system: MDA-MB-231; test: Induction of apoptosis in human MDA-MB-231 cells at 10 uM after 48 hrs by annexin VFITC/7AAD staining based flow cytometry; type: functional, cell-based
Method in brief: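 Annexin V-FITC/7AAD flow cytometry of cells after 48 h at 10 µM. Quadrants: E4 annexin V only (early apoptotic), E2 dual-stained (late apoptotic), E1 7AAD only, E3 unstained (viable). Compared with DMSO control. Mean±SEM from three experiments.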

[4] = test system: MDA-MB-231; test: Cell cycle arrest in human MDA-MB-231 cells at 10 uM after 24 hrs by propidium iodide staining based flow cytometric analysis
[5] = test system: MDA-MB-231; test: Induction of mitochondrial membrane disruption in human MDA-MB-231 cells assessed as mitochondrial cardiolipin level at 14 uM after 24 hrs relative to control; type: functional
[6] = test system: MDA-MB-231; test: Induction of apoptosis in human MDA-MB-231 cells assessed as increase in caspases 3/7 activity at 10 uM after 48 hrs by Caspase-Glo assay; type: functional, cell-based
[7] = test system: MDA-MB-231; test: Cytotoxicity against human MDA-MB-231 cells assessed as decrease in cell viability at 40 uM after 48 hrs by crystal violet staining based assay; type: functional
[8] = test system: MDA-MB-231; test: Cytotoxicity against human MDA-MB-231 cells assessed as decrease in cell adherence at 40 uM after 48 hrs by crystal violet staining based assay; type: functional
[9] = test system: MDA-MB-231; test: Induction of apoptosis in human MDA-MB-231 cells assessed as mitochondrial membrane disruption at 10 uM after 6 hrs by JC-1/Hoechst 33342 staining based fluorescence microscopic assay; type: functional, cell-based
Method in brief: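 Treatment with 10 µM or DMSO for 6 h. Cells were washed twice with serum-free medium, then incubated with JC-1 in serum-free medium at 37°C for 20 min. Hoechst 33342 nuclear counterstain, then fluorescence microscopy of green monomers versus red aggregates.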

| SMILES | Activity [1] | Activity [2] | Activity [3] | Activity [4] | Activity [5] | Activity [6] | Activity [7] | Activity [8] | Activity [9] |
| --- | --- | --- | --- | --- | --- | --- | --- | --- | --- |
| O=C(O)CCCCCCCCCCCCCCCNC(=O)Nc1ccc(F)cc1 | inactive | inactive | – | – | – | – | – | – | – |
| O=C(O)CCCCCCCCCCCCCCCNC(=O)Nc1ccc(I)cc1 | inactive | inactive | – | – | – | – | – | – | – |
| CCNC(=O)NCCCCCCCCCCCCCCCC(=O)O | inactive | inactive | inactive | inactive | inactive | – | – | – | – |
| O=C(O)CCCCCCCCCCCCCCCNC(=O)Nc1ccccc1 | inactive | inactive | inactive | inactive | – | inactive | inactive | inactive | – |
| O=C(O)CCCCCCCCCCCCCCCNC(=O)Nc1ccc(Cl)c(Cl)c1 | inactive | inactive | inactive | inactive | – | inactive | inactive | inactive | – |
| CNC(=O)c1cc(Oc2ccc(NC(=O)Nc3ccc(Cl)c(C(F)(F)F)c3)cc2)ccn1 | – | – | – | – | – | – | – | – | Active |
